Assay results published in ChEMBL document CHEMBL5724801, “EUbOPEN Chemogenomics Library - Multiplex” (2024).
“And” between values parts separate entries of the source, which are not always exact repeats. Identical values can stand only once.

System: Fibroblast
Experiment: Multiplex assay against human fibroblast
Format: toxicity, cell-based
In short: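 Cells were classed with CellPathfinder machine-learning gating, first as Hoechst high-intensity objects or normal cells, then (normal cells) as healthy, pyknosed or fragmented nuclei, and finally (pyknosed cells) as mitotic or apoptotic. Staining of live cells at seeding used Hoechst33342, BioTracker Green Microtubule Cytoskeleton Dye, MitoTracker Red and Annexin V Alexa Fluor 680, with imaging on a CQ1 microscope at 37°C and 5% CO2 after compound addition. Tubulin, mitochondrial-mass and membrane-permeability phenotypes are per cents of healthy-nucleus cells.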

[1] = 12 h, 1 µM, compound concentration 1 uM
[2] = 12 h, 10 µM, compound concentration 10 uM
[3] = 24 h, 1 µM, compound concentration 1 uM
[4] = 24 h, 10 µM, compound concentration 10 uM
[5] = 48 h, 1 µM, compound concentration 1 uM
[6] = 48 h, 10 µM, compound concentration 10 uM

O=C1[C@H](Cc2ccc(O)cc2)N2C(=O)CCN(C(=O)NCc3ccccc3)[C@H]2CN1Cc1cccc2ccccc12
Population Apoptotic (%) [1]: 32% and 30% | Population Fragmented Nuclei (%) [1]: 18% and 27% | Population Healthy Nuclei (%) [1]: 57% and 45% | Population Hoechst High Intensity Objects (%) [1]: 3% and 2% | Population Membrane Permeable-Phenotype (%) [1]: 0% and 5% | Population Mitochondria Different-Phenotype (%) [1]: 11% and 13% | Population Mitotic Cells (%) [1]: 67% and 69% | Population Normal (%) [1]: 96% and 97% | Population Pyknosed Nuclei (%) [1]: 24% and 26% | Population Tubulin-Different-Phenotype (%) [1]: 47% and 58% | Total Cell Count [1]: 160 and 152 | Population Apoptotic (%) [2]: 35% and 45% | Population Fragmented Nuclei (%) [2]: 18% and 23% | Population Healthy Nuclei (%) [2]: 58% and 45% | Population Hoechst High Intensity Objects (%) [2]: 8% and 9% | Population Membrane Permeable-Phenotype (%) [2]: 0% and 8% | Population Mitochondria Different-Phenotype (%) [2]: 24% and 15% | Population Mitotic Cells (%) [2]: 64% and 55% | Population Normal (%) [2]: 91% and 90% | Population Pyknosed Nuclei (%) [2]: 23% and 30% | Population Tubulin-Different-Phenotype (%) [2]: 84% and 83% | Total Cell Count [2]: 146 and 144 | Population Apoptotic (%) [3]: 42% and 28% | Population Fragmented Nuclei (%) [3]: 16% and 30% | Population Healthy Nuclei (%) [3]: 62% and 47% | Population Hoechst High Intensity Objects (%) [3]: 3% and 2% | Population Membrane Permeable-Phenotype (%) [3]: 3% and 7% | Population Mitochondria Different-Phenotype (%) [3]: 7% and 8% | Population Mitotic Cells (%) [3]: 57% and 71% | Population Normal (%) [3]: 96% and 97% | Population Pyknosed Nuclei (%) [3]: 21% and 22% | Population Tubulin-Different-Phenotype (%) [3]: 49% and 58% | Total Cell Count [3]: 158 and 147 | Population Apoptotic (%) [4]: 44% and 64% | Population Fragmented Nuclei (%) [4]: 15% and 25% | Population Healthy Nuclei (%) [4]: 62% and 47% | Population Hoechst High Intensity Objects (%) [4]: 10% and 7% | Population Mitochondria Different-Phenotype (%) [4]: 44% and 21% | Population Mitotic Cells (%) [4]: 55% and 35% | Population Normal (%) [4]: 89% and 92% | Population Pyknosed Nuclei (%) [4]: 21% and 26% | Population Tubulin-Different-Phenotype (%) [4]: 83% | Total Cell Count [4]: 141 and 137 | Population Apoptotic (%) [5]: 62% and 54% | Population Fragmented Nuclei (%) [5]: 22% and 37% | Population Healthy Nuclei (%) [5]: 59% and 45% | Population Hoechst High Intensity Objects (%) [5]: 7% and 5% | Population Membrane Permeable-Phenotype (%) [5]: 2% and 5% | Population Mitochondria Different-Phenotype (%) [5]: 7% and 6% | Population Mitotic Cells (%) [5]: 37% and 45% | Population Normal (%) [5]: 92% and 94% | Population Pyknosed Nuclei (%) [5]: 17% | Population Tubulin-Different-Phenotype (%) [5]: 54% and 48% | Total Cell Count [5]: 164 and 135 | Population Apoptotic (%) [6]: 85% and 66% | Population Fragmented Nuclei (%) [6]: 21% and 32% | Population Healthy Nuclei (%) [6]: 58% and 53% | Population Hoechst High Intensity Objects (%) [6]: 15% and 10% | Population Membrane Permeable-Phenotype (%) [6]: 0% and 5% | Population Mitochondria Different-Phenotype (%) [6]: 50% and 38% | Population Mitotic Cells (%) [6]: 14% and 33% | Population Normal (%) [6]: 84% and 89% | Population Pyknosed Nuclei (%) [6]: 20% and 14% | Population Tubulin-Different-Phenotype (%) [6]: 85% and 94% | Total Cell Count [6]: 124 and 119

C[C@H](N)COC(=O)[C@@H](CCCCN)NC(=O)Cc1c(-c2ccc3ccccc3c2)[nH]c2c1ccc1ccccc12
Population Apoptotic (%) [1]: 32% and 50% | Population Fragmented Nuclei (%) [1]: 18% and 25% | Population Healthy Nuclei (%) [1]: 65% and 51% | Population Hoechst High Intensity Objects (%) [1]: 1% and 4% | Population Membrane Permeable-Phenotype (%) [1]: 0% and 5% | Population Mitochondria Different-Phenotype (%) [1]: 7% and 4% | Population Mitotic Cells (%) [1]: 67% and 50% | Population Normal (%) [1]: 98% and 95% | Population Pyknosed Nuclei (%) [1]: 15% and 23% | Population Tubulin-Different-Phenotype (%) [1]: 32% and 36% | Total Cell Count [1]: 179 and 170 | Population Apoptotic (%) [2]: 43% and 62% | Population Fragmented Nuclei (%) [2]: 13% and 32% | Population Healthy Nuclei (%) [2]: 69% and 50% | Population Hoechst High Intensity Objects (%) [2]: 2% and 7% | Population Membrane Permeable-Phenotype (%) [2]: 1% and 5% | Population Mitochondria Different-Phenotype (%) [2]: 8% and 6% | Population Mitotic Cells (%) [2]: 56% and 37% | Population Normal (%) [2]: 97% and 92% | Population Pyknosed Nuclei (%) [2]: 16% and 17% | Population Tubulin-Different-Phenotype (%) [2]: 33% and 47% | Total Cell Count [2]: 183 and 167 | Population Apoptotic (%) [3]: 53% and 29% | Population Fragmented Nuclei (%) [3]: 16% and 25% | Population Healthy Nuclei (%) [3]: 66% and 54% | Population Hoechst High Intensity Objects (%) [3]: 3% and 7% | Population Membrane Permeable-Phenotype (%) [3]: 0% and 3% | Population Mitochondria Different-Phenotype (%) [3]: 5% and 7% | Population Mitotic Cells (%) [3]: 46% and 70% | Population Normal (%) [3]: 96% and 92% | Population Pyknosed Nuclei (%) [3]: 17% and 20% | Population Tubulin-Different-Phenotype (%) [3]: 30% and 39% | Total Cell Count [3]: 179 and 162 | Population Apoptotic (%) [4]: 63% and 50% | Population Fragmented Nuclei (%) [4]: 13% and 36% | Population Healthy Nuclei (%) [4]: 74% and 50% | Population Hoechst High Intensity Objects (%) [4]: 7% and 6% | Population Membrane Permeable-Phenotype (%) [4]: 0% and 5% | Population Mitochondria Different-Phenotype (%) [4]: 5% | Population Mitotic Cells (%) [4]: 36% and 50% | Population Normal (%) [4]: 92% and 93% | Population Pyknosed Nuclei (%) [4]: 11% and 13% | Population Tubulin-Different-Phenotype (%) [4]: 31% and 54% | Total Cell Count [4]: 171 and 159 | Population Apoptotic (%) [5]: 72% and 51% | Population Fragmented Nuclei (%) [5]: 21% and 30% | Population Healthy Nuclei (%) [5]: 65% and 50% | Population Hoechst High Intensity Objects (%) [5]: 5% and 2% | Population Membrane Permeable-Phenotype (%) [5]: 0% and 3% | Population Mitochondria Different-Phenotype (%) [5]: 7% and 6% | Population Mitotic Cells (%) [5]: 27% and 48% | Population Normal (%) [5]: 94% and 97% | Population Pyknosed Nuclei (%) [5]: 12% and 18% | Population Tubulin-Different-Phenotype (%) [5]: 26% and 39% | Total Cell Count [5]: 186 and 169 | Population Apoptotic (%) [6]: 46% and 55% | Population Fragmented Nuclei (%) [6]: 16% and 36% | Population Healthy Nuclei (%) [6]: 68% and 52% | Population Hoechst High Intensity Objects (%) [6]: 9% and 5% | Population Membrane Permeable-Phenotype (%) [6]: 0% and 7% | Population Mitochondria Different-Phenotype (%) [6]: 4% and 8% | Population Mitotic Cells (%) [6]: 53% and 44% | Population Normal (%) [6]: 90% and 94% | Population Pyknosed Nuclei (%) [6]: 15% and 11% | Population Tubulin-Different-Phenotype (%) [6]: 35% and 54% | Total Cell Count [6]: 185 and 166
